Measured values published in ChEMBL document CHEMBL2062382, “Bicyclic C21 terpenoids from the marine sponge Clathria compressa” (J Nat Prod, 2012).
Values after ≈ are worked out from the molar mass of the structure shown. Active and inactive are the calls of the source. The calls are words filed in the database; no cut-off is given here.

How the values were obtained:
[1] = test system: Staphylococcus aureus; experiment: Antibacterial activity against Staphylococcus aureus ATCC 6538P up to 128 ug/ml after 20 hrs by broth microdilution method; format: functional, organism-based
Procedure, shortened: (§1)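 Strains are grown on Müller-Hinton agar at 37 °C for 24 h, then in Müller-Hinton broth at 37 °C for 24 h. Mid-log cells at an initial 600 nm absorbance of 0.001 are exposed to two-fold serial dilutions from 0.01 to 128 µg/mL, in duplicate. Samples are dissolved in 5% DMSO/H2O, giving final DMSO below 0.5% in wells and matched in controls. Methicillin is the reference. MIC is read after 20 h at 37 °C with gentle shaking.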

[2] = test system: Staphylococcus aureus; experiment: Antibacterial activity against vancomycin-resistant Staphylococcus aureus up to 128 ug/ml after 20 hrs by broth microdilution method; format: functional, organism-based
Procedure, shortened: (§2)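 ATCC strains grown on Müller-Hinton agar 37 °C 24 h, then in Müller-Hinton broth 37 °C 24 h. MIC by two-fold serial broth microdilution, 0.01 to 128 μg/mL; samples dissolved in 5% DMSO in water, final DMSO below 0.5% in all wells, duplicate. Mid-log cells at initial A600 0.001; read after 20 h at 37 °C with gentle shaking. Methicillin control included.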

[3] = test system: Klebsiella pneumoniae; experiment: Antibacterial activity against Klebsiella pneumoniae ATCC 10031 at 128 ug/ml after 20 hrs by broth microdilution method; format: functional, organism-based; procedure, shortened: as §1
[4] = test system: Escherichia coli; experiment: Antibacterial activity against Escherichia coli KCTC 1923 at 128 ug/ml after 20 hrs by broth microdilution method; format: functional, organism-based
[5] = Cytotoxicity against human BG02 cells at 40 uM; format: cell-based; conditions: bg02, 40 µM
Procedure, shortened: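 Growth inhibition of human embryonic stem cells (BG02) was tracked by real-time cell electronic sensing (RT-CES) in a 96-well format, with each compound tested at 40 µM.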

[6] = test system: Staphylococcus aureus; experiment: Antibacterial activity against methicillin-resistant Staphylococcus aureus ATCC 33591 up to 128 ug/ml after 20 hrs by broth microdilution method; format: functional, organism-based; procedure, shortened: as §2
[7] = test system: Staphylococcus aureus; experiment: Antibacterial activity against vancomycin-resistant Staphylococcus aureus after 20 hrs by broth microdilution method; format: functional; procedure, shortened: as §2
[8] = test system: Staphylococcus aureus; experiment: Antibacterial activity against methicillin-resistant Staphylococcus aureus ATCC 33591 after 20 hrs by broth microdilution method; format: functional; conditions: ATCC 33591, 20 h; procedure, shortened: as §2
[9] = test system: Staphylococcus aureus; experiment: Antibacterial activity against Staphylococcus aureus ATCC 6538P after 20 hrs by broth microdilution method; format: functional; procedure, shortened: as §1

Row | SMILES | Activity [1] | Activity [2] | Activity [3] | Activity [4] | Activity [5] | Activity [6] | MIC [7] [µg/mL] | MIC [8] [µg/mL] | MIC [9] [µg/mL]
1 | C=C1CC[C@@H]2[C@](C)(CCC[C@@]2(C)/C=C/C=C(C)C)[C@H]1CC(=O)NCCS(=O)(=O)O (relative stereo) | inactive | inactive | inactive | inactive | Non-toxic | inactive |  |  | 
2 | C=C1CC[C@@H]2[C@](C)(CCC[C@@]2(C)/C=C/C=C(C)C)[C@H]1CC(=O)O (relative stereo) |  |  | inactive | inactive | Non-toxic |  | 64 (≈ 202 µM) | 64 (≈ 202 µM) | 32 (≈ 101 µM)
3 | C=C1CC[C@@H]2[C@](C)(CCC[C@@]2(C)/C=C/C(O)C(C)(C)O)[C@H]1CC(=O)NCCS(=O)(=O)O (relative stereo) | inactive | inactive | inactive | inactive | Non-toxic | inactive |  |  | 
